Measured values: ChEMBL document CHEMBL1811853, “Design and evaluation of 3-aminopyrazolopyridinone kinase inhibitors inspired by the natural product indirubin” (Bioorg Med Chem, 2011)

Columns and labels:
[1] = biological target: Ribosomal protein S6 kinase alpha-1 (Homo sapiens) (UniProt Q15418); assay: Inhibition of RSK1 at 30 uM by microfluidic mobility shift assay
How it was run: (§1)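 Single-concentration screen, singlicate, 30 uM final (diluted from 1 mM DMSO solutions), fluorescently tagged peptide substrate appropriate to each kinase, ATP at apparent Km for each protein. Phosphorylated and unphosphorylated peptides separated electrophoretically; conversion is the phosphorylated peak area over the sum of both peaks. No-inhibitor and no-ATP controls; H89 reference on each plate.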

[2] = biological target: T1, Tyrosine-protein kinase Lck (Homo sapiens, UniProt P06239); assay: Inhibition of LCK by microfluidic mobility shift assay
How it was run: (§2)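 IC50 determined in the mobility shift format: a fluorescently tagged peptide substrate appropriate to each kinase, ATP at its apparent Km for each protein, and electrophoretic separation of phospho and unphosphorylated peptide. Percent conversion is the ratio of the phosphopeptide peak area to the total peak area. Controls were no inhibitor and no ATP.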

[3] = biological target: T2, Mitogen-activated protein kinase 14 (Homo sapiens, UniProt Q16539); assay: Inhibition of p38alpha at 30 uM by microfluidic mobility shift assay; how it was run: as §1
T2 sequence (Q16539 whole entry): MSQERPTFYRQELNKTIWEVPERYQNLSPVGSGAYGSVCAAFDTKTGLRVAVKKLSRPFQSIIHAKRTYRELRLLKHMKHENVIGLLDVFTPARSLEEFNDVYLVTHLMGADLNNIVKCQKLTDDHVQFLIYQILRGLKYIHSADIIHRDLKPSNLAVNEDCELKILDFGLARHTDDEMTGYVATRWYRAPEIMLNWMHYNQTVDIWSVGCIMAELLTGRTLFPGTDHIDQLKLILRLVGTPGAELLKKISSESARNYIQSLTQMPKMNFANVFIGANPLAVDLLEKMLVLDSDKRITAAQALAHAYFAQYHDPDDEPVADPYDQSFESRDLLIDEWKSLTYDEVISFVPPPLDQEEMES

[4] = biological target: T3, Tyrosine-protein kinase Fyn (Homo sapiens, UniProt P06241); assay: Inhibition of FYN by microfluidic mobility shift assay; how it was run: as §2
Target sequence in this assay (P06241 whole entry): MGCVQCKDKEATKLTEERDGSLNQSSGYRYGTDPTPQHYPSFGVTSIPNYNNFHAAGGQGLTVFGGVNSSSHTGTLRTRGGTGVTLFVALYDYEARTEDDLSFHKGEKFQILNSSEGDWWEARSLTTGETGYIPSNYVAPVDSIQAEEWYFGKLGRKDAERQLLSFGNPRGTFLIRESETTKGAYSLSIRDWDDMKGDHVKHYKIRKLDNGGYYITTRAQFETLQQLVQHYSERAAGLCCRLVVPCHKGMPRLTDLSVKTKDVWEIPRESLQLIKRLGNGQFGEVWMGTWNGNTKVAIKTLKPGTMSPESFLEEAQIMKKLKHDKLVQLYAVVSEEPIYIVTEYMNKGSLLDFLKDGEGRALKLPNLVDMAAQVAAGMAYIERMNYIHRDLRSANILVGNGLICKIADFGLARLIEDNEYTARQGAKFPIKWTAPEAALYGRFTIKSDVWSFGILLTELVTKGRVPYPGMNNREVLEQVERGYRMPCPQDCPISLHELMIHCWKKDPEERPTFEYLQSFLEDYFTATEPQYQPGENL

[5] = biological target: T4, Proto-oncogene tyrosine-protein kinase Src (Homo sapiens, UniProt P12931); assay: Inhibition of SRC at 30 uM by microfluidic mobility shift assay; how it was run: as §1
T4 sequence (P12931 2-536 limits assumed): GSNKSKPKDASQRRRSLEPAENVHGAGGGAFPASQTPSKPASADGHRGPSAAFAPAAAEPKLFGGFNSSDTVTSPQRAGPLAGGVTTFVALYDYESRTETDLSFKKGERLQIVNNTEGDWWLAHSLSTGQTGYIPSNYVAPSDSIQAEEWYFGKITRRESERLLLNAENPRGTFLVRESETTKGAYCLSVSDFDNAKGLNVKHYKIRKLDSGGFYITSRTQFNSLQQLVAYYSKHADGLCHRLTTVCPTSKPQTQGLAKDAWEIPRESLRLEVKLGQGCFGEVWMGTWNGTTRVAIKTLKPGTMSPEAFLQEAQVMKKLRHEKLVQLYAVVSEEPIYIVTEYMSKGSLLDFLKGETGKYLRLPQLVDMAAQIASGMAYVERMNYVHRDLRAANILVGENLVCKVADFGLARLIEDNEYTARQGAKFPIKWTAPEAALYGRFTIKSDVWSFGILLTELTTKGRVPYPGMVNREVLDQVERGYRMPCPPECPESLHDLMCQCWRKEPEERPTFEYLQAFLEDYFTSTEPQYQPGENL

[6] = biological target: T5, MAP kinase-activated protein kinase 5 (Homo sapiens) (UniProt Q8IW41); assay: Inhibition of PRAK1 at 30 uM by microfluidic mobility shift assay; how it was run: as §1
T5 sequence (whole entry): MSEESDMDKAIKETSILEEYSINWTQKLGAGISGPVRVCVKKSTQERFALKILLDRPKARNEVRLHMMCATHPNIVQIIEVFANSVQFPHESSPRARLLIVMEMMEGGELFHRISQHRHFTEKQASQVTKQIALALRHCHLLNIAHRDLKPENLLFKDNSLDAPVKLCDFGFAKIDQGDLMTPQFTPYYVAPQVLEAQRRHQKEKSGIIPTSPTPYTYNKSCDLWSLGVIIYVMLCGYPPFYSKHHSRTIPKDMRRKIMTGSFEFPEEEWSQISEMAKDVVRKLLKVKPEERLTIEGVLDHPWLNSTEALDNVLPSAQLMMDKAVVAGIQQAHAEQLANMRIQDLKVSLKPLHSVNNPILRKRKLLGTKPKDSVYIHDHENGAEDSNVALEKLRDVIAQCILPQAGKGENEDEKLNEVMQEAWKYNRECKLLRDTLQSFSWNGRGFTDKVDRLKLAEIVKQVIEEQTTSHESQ

[7] = biological target: Ribosomal protein S6 kinase alpha-5 (Homo sapiens) (UniProt O75582); assay: Inhibition of MSK1 at 30 uM by microfluidic mobility shift assay; how it was run: as §1
[8] = biological target: RAC-beta serine/threonine-protein kinase (Homo sapiens) (UniProt P31751); assay: Inhibition of AKT2 at 30 uM by microfluidic mobility shift assay; how it was run: as §1
[9] = biological target: T3, Tyrosine-protein kinase Fyn; assay: Inhibition of FYN at 30 uM by microfluidic mobility shift assay; how it was run: as §1
[10] = biological target: Serine/threonine-protein kinase Chk2 (Homo sapiens, UniProt O96017); assay: Inhibition of CHK2 at 30 uM by microfluidic mobility shift assay; how it was run: as §1
[11] = biological target: RAC-alpha serine/threonine-protein kinase (Homo sapiens) (UniProt P31749); assay: Inhibition of AKT1 at 30 uM by microfluidic mobility shift assay; how it was run: as §1
MCF7 = assay: Growth inhibition of human MCF7 cells at 0.039 uM; type: functional; settings: read-out: GI
[12] = biological target: T6, Tyrosine-protein kinase ABL1 (Homo sapiens, UniProt P00519); assay: Inhibition of ABL by microfluidic mobility shift assay; how it was run: as §2
T6 sequence (P00519 whole entry): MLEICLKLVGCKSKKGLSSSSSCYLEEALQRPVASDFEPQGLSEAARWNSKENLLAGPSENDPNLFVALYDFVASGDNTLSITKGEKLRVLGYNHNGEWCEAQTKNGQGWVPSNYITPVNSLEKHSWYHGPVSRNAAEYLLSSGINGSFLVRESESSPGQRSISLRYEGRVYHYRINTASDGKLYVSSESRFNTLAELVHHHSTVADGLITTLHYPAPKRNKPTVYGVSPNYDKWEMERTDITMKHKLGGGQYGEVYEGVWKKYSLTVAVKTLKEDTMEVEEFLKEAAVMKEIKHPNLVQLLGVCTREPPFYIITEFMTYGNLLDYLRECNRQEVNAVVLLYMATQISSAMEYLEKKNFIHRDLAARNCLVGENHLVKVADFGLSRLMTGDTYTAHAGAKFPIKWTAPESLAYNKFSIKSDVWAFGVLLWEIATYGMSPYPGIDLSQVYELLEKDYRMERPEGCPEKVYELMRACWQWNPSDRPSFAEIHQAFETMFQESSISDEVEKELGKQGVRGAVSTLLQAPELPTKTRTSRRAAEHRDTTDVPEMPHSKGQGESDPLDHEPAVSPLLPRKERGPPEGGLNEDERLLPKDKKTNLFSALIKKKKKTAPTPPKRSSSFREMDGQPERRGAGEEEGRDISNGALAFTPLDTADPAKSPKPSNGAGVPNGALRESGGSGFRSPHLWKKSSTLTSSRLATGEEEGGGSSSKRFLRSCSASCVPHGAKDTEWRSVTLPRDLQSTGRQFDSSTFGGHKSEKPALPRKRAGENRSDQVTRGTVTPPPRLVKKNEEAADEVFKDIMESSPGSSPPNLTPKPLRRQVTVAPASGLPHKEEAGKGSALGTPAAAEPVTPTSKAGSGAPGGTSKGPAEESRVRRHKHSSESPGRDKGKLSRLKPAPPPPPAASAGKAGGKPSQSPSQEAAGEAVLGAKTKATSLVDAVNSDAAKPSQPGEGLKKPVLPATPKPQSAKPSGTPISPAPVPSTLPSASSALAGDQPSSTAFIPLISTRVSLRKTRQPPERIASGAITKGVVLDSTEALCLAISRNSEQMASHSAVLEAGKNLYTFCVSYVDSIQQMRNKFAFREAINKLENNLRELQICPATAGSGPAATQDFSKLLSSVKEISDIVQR

[13] = biological target: T7, Aurora kinase A (Homo sapiens) (UniProt O14965); assay: Inhibition of AurA at 30 uM by microfluidic mobility shift assay; how it was run: as §1
T7 sequence (whole entry): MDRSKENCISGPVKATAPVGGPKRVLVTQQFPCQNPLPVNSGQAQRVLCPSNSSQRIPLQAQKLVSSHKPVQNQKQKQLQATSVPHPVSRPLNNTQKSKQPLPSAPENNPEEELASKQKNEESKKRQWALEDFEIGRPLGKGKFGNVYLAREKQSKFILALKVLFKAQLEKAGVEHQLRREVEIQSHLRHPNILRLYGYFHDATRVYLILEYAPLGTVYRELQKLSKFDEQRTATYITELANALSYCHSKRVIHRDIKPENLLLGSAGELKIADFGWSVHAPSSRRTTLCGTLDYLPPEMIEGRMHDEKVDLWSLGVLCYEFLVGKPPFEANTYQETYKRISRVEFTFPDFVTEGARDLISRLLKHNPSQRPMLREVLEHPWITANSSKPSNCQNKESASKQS

[14] = Aqueous solubility of the compound by HPLC analysis; type: physicochemical; settings: water
How it was run: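 Solubility determined by HPLC measurement of the concentration in saturated aqueous solutions of the compounds.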

[15] = biological target: T8, Tyrosine-protein kinase Lyn (Homo sapiens, UniProt P07948); assay: Inhibition of LYN at 30 uM by microfluidic mobility shift assay; how it was run: as §1
Target sequence in this assay (P07948 2-512 limits assumed): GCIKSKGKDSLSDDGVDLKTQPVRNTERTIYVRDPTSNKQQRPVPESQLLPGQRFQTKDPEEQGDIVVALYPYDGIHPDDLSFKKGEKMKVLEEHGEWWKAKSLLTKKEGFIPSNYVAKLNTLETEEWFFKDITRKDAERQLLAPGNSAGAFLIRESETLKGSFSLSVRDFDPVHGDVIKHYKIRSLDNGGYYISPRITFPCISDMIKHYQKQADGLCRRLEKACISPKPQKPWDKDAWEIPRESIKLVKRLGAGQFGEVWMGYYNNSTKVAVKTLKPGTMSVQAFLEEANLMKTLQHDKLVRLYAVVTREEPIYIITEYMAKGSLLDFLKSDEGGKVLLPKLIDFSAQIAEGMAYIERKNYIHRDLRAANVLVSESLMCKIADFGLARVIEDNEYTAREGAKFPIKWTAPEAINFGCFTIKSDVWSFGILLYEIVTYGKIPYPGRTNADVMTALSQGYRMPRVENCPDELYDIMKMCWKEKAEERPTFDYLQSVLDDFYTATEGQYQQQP

[16] = biological target: Glycogen synthase kinase-3 beta (Homo sapiens) (UniProt P49841); assay: Inhibition of GSK3B at 30 uM by microfluidic mobility shift assay; how it was run: as §1
[17] = biological target: MAP kinase-activated protein kinase 2 (Homo sapiens, UniProt P49137); assay: Inhibition of MAPKAPK2 at 30 uM by microfluidic mobility shift assay; how it was run: as §1
[18] = biological target: T9, Serine/threonine-protein kinase D2 (Homo sapiens) (UniProt Q9BZL6); assay: Inhibition of PKD2 at 30 uM by microfluidic mobility shift assay; how it was run: as §1
T9 sequence (whole entry): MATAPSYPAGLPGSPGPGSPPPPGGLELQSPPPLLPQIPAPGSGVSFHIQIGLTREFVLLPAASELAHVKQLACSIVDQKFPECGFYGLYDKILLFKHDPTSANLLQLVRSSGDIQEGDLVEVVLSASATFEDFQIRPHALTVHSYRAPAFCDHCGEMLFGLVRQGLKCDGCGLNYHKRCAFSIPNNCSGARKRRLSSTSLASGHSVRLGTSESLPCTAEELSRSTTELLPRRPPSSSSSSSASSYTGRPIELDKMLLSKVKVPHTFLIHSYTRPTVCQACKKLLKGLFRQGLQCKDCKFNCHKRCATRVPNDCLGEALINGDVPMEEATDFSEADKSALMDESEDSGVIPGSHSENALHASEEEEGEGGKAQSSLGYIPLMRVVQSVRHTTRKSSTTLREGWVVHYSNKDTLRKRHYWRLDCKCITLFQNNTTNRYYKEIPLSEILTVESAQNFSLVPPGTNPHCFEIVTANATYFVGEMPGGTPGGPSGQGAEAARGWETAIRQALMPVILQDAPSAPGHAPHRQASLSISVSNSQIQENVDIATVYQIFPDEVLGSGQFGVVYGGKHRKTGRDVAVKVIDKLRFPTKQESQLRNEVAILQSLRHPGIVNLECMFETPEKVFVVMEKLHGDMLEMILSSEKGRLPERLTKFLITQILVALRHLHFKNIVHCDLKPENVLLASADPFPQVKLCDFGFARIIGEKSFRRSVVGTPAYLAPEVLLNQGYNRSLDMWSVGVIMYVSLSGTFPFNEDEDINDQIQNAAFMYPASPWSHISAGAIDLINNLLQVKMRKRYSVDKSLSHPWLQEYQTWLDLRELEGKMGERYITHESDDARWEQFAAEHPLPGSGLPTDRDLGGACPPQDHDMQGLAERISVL

[19] = biological target: T1, Tyrosine-protein kinase Lck; assay: Inhibition of LCK at 30 uM by microfluidic mobility shift assay; how it was run: as §1
[20] = biological target: Mitogen-activated protein kinase 1 (Homo sapiens) (UniProt P28482); assay: Inhibition of ERK2 at 30 uM by microfluidic mobility shift assay; how it was run: as §1
Sequence of Mitogen-activated protein kinase 1 (Homo sapiens) (P28482 whole entry): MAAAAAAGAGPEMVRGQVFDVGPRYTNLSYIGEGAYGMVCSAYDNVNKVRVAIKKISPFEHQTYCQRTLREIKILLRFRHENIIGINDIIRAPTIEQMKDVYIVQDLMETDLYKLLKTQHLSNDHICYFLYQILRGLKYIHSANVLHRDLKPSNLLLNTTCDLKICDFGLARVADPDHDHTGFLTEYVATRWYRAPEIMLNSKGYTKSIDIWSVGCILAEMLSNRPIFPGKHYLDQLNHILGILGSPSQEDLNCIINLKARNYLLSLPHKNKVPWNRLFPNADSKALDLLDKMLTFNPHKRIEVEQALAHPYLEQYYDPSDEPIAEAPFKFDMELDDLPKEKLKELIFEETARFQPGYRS

[21] = biological target: T8, Tyrosine-protein kinase Lyn; assay: Inhibition of LYN by microfluidic mobility shift assay; how it was run: as §2
Target sequence in this assay (P07948 whole entry): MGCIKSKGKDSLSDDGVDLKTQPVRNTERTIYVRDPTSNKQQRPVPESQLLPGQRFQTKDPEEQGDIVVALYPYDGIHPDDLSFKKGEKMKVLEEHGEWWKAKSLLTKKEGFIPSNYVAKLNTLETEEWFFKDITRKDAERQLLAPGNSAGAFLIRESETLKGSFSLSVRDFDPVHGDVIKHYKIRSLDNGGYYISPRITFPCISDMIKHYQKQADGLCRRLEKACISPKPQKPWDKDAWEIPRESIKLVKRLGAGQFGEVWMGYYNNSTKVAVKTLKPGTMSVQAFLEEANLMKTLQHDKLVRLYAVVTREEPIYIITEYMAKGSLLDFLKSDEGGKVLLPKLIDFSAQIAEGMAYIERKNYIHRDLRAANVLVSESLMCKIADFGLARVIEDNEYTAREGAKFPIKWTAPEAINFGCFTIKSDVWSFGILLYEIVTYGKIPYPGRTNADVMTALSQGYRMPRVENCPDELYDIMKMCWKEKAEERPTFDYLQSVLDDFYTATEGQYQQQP

[22] = biological target: Mitogen-activated protein kinase 3 (Homo sapiens) (UniProt P27361); assay: Inhibition of ERK1 at 30 uM by microfluidic mobility shift assay; how it was run: as §1
[23] = biological target: T4, Proto-oncogene tyrosine-protein kinase Src; assay: Inhibition of SRC by microfluidic mobility shift assay; how it was run: as §2
[24] = Inhibition of PKA at 30 uM by microfluidic mobility shift assay; how it was run: as §1
[25] = biological target: T2, Mitogen-activated protein kinase 14; assay: Inhibition of p38alpha by microfluidic mobility shift assay; how it was run: as §2
[26] = biological target: Insulin receptor (Homo sapiens) (UniProt P06213); assay: Inhibition of INSR at 30 uM by microfluidic mobility shift assay; how it was run: as §1
[27] = biological target: T6, Tyrosine-protein kinase ABL1; assay: Inhibition of ABL at 30 uM by microfluidic mobility shift assay; how it was run: as §1

Sequence of Ribosomal protein S6 kinase alpha-1 (Homo sapiens) (Q15418 whole entry): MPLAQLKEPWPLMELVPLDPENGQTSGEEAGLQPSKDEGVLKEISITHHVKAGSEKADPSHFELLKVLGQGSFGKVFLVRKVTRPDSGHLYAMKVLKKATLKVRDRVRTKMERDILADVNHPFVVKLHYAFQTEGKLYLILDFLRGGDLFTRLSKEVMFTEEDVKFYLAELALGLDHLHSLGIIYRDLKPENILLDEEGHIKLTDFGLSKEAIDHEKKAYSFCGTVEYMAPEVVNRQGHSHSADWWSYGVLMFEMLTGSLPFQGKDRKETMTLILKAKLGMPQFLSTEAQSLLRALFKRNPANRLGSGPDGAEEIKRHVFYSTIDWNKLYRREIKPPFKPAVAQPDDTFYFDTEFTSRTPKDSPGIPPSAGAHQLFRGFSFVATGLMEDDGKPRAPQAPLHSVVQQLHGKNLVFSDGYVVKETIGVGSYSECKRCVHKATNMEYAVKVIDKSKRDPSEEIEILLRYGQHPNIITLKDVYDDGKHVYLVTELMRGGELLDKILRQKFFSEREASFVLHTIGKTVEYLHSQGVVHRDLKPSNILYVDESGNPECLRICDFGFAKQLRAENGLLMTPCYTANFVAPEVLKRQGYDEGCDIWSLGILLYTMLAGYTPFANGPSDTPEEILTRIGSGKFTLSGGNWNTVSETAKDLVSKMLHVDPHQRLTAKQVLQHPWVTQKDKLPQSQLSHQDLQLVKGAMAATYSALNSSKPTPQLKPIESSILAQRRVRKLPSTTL

Nc1c2c(=O)[nH]c(-c3ccccc3)cc2nn1-c1ccccc1
inhibition [1]: 38%
IC50 [2]: 4800 nM
inhibition [3]: 79%
IC50 [4]: 1300 nM
inhibition [5]: 98%
inhibition [6]: 22%
inhibition [7]: 13%
inhibition [8]: -1%
inhibition [9]: 96%
inhibition [10]: -8%
inhibition [11]: -2%
inhibition of growth at 0.039 µM (MCF7): 35%
IC50 [12]: 1500 nM
inhibition [13]: 61%
solubility [14]: < 1 µg/mL
inhibition [15]: 96%
inhibition [16]: 29%
inhibition [17]: 2%
inhibition [18]: 23%
inhibition [19]: 90%
inhibition [20]: 12%
IC50 [21]: 1400 nM
inhibition [22]: 20%
IC50 [23]: 870 nM
inhibition [24]: -10%
IC50 [25]: 8700 nM
inhibition [26]: 2%
inhibition [27]: 96%
